In data set [1] the test system is Bacillus anthracis. The data set can be described thus: Antibacterial activity against Bacillus anthracis deltaANR after 14 hrs by microplate alamar blue assay. The class given is functional.
Data set [2] relates to Mycobacterium tuberculosis. The data set can be described thus: Antitubercular activity against Mycobacterium tuberculosis H37Rv after 16 to 24 hrs by microplate alamar blue assay. Type of data set: functional. An outline of the steps: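 H37Rv (ATCC 27294) in Middlebrook 7H12; twofold dilutions from 12.8 mM DMSO stocks, final 128 to 0.5 μM; 1 × 10^5 cfu/mL inoculum, aerobic 37 °C. Day 7: Tween 80 plus Alamar Blue added, then 16–24 h more. Fluorescence ex 530/em 590 nm; MIC is lowest concentration giving ≥90% reduction versus bacteria-only controls; rifampin, isoniazid positive controls.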
Background: Alamar Blue is a resazurin reagent that responds to reducing activity.

In data set [3] the test system is Human alphaherpesvirus 2. The data set is described as follows: Antiviral activity against HSV2 infected in mink lung cells assessed as reduction in viral titer at 1 ug/ml. Type of data set: functional. Further details: scale not given: the % may be the effect or the level left.
The nature of data set [4]: Cytotoxicity against human LoVo cells. Type of data set: cell-based. To be noted: read-out: MIC.
A short description of data set [5]: Cytotoxicity against human KB cells. The settings on record: read-out: MIC. The class given is cell-based.

Broadly, the MIC is the lowest concentration found to suppress growth.

Values after ≈ are worked out from the molar mass of the structure shown. Counter-ions that a name gives are not always drawn.

With `COc1c(C#N)c2c3ccccc3n(C)c2c2[nH]c3ccccc3c12`, the figures for the MIC in data set [1] and in data set [2] were over 200 µM and over 128 µM, respectively. `COc1c(C(N)=O)c2c3ccccc3[nH]c2c2c1c1ccccc1n2C` registered an MIC in data set [2] of over 128 µM. For `COc1c(C#N)c2c3ccccc3n(C)c2c2c1c1ccccc1n2C`, the MIC in data set [1] was over 200 µM; in data set [2], over 128 µM. For the compound `COc1c(C#N)c2c3ccccc3[nH]c2c2c1c1ccccc1n2Cc1ccccc1`, the MIC in data set [1] is over 200 µM; in data set [2], 44.1 µM (≈ 17.7 µg/mL). Take `Cn1c2ccccc2c2c(O)c(C#N)c3c4ccccc4[nH]c3c21`: the MIC is 6.3 µM (≈ 1.96 µg/mL) in data set [1] and 56.6 µM (≈ 17.6 µg/mL) in data set [2]. For the compound `N#Cc1c(O)c2c3ccccc3n(Cc3ccccc3)c2c2[nH]c3ccccc3c12`, the figures for the MIC in data set [1] and in data set [2] were 1.6 µM (≈ 0.62 µg/mL) and 60.6 µM (≈ 23.5 µg/mL), respectively.

`COc1c(C#N)c2c3ccccc3[nH]c2c2[nH]c3ccccc3c12`: the MIC in data set [1] was 6.3 µM (≈ 1.96 µg/mL); in data set [2], over 128 µM. For the compound `COc1c(C#N)c2c3ccccc3[nH]c2c2c1c1ccccc1n2C`, the Activity in data set [3] is listed as 95%. In addition, the MCC in data set [4] and in data set [5] was 5 µg/mL each time. The values for the MIC in data set [1] and in data set [2] were over 200 µM and over 128 µM, respectively.

`N#Cc1c(O)c2c3ccccc3[nH]c2c2[nH]c3ccccc3c12`: the values for the MIC in data set [1] and in data set [2] were 1.6 µM (≈ 0.476 µg/mL) and 15 µM (≈ 4.46 µg/mL), respectively.

`O=C(O)c1cn(C2CC2)c2cc(N3CCNCC3)c(F)cc2c1=O` [CIPROFLOXACIN HYDROCHLORIDE]: the MIC in data set [1] came to 0.1 µM. As for `NNC(=O)c1ccncc1` [ISONIAZID], the MIC in data set [2] was found to be 0.6 µM (≈ 0.0823 µg/mL). Turning to `CO[C@H]1/C=C/O[C@@]2(C)Oc3c(C)c(O)c4c(O)c(c(/C=N/N5CCN(C)CC5)c(O)c4c3C2=O)NC(=O)/C(C)=C\C=C\[C@H](C)[C@H](O)[C@@H](C)[C@@H](O)[C@@H](C)[C@H](OC(C)=O)[C@@H]1C` [RIFAMPIN], the MIC in data set [2] is 0.1 µM (≈ 0.0823 µg/mL).

As for `CN[C@@H]1C[C@H]2O[C@@](C)([C@@H]1OC)n1c3ccccc3c3c4c(c5c6ccccc6n2c5c31)C(=O)NC4` [STAUROSPORINE], the MIC in data set [1] worked out at 128 µM (≈ 59.7 µg/mL); in data set [2], 14.7 µM (≈ 6.86 µg/mL).

The values are drawn from ChEMBL document CHEMBL1152638, “Natural product leads for drug discovery: isolation, synthesis and biological evaluation of 6-cyano-5-methoxyindolo[2,3-a]carbazole based ligands as antibacterial agents” (Bioorg Med Chem, 2009).
